Test results from ChEMBL document CHEMBL1800059, “Spiroindane based amides as potent and selective MC4R agonists for the treatment of obesity” (Bioorg Med Chem Lett, 2010).
Calls of active or inactive are those of the source. No cut-off for these calls is given here.

Key:
Melanocortin receptor 4 [1] = molecular target: T1, Melanocortin receptor 4 (Homo sapiens, UniProt P32245); assay: Agonist activity at human MC4R expressed in CHO cells assessed as increase of alpha-MSH-stimulated cAMP release pretreated for 10 mins before alpha-MSH challenge measured after 40 mins; assay type: functional, cell-based
T1 sequence (P32245 whole entry): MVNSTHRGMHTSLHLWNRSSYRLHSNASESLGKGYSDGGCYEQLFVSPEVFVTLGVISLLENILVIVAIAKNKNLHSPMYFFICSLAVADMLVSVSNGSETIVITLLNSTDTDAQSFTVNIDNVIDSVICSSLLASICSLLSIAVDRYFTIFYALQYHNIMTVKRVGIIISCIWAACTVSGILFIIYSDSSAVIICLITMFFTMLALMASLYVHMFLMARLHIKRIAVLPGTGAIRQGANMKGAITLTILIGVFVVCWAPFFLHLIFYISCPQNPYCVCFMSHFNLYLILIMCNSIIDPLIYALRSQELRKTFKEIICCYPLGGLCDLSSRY
Outline: (§1)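 Each value is the mean of at least three repeat measurements. Functional read-outs give EC50 with % maximal activation.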

Melanocortin receptor 4 [2] = molecular target: T1, Melanocortin receptor 4; assay: Agonist activity at human MC4R expressed in CHO cells assessed as increase of alpha-MSH-stimulated cAMP release pretreated for 10 mins before alpha-MSH challenge measured after 40 mins relative to alpha-MSH; assay type: functional, cell-based; outline: as §1
[3] = Agonist activity at human MC1bR expressed in CHO cells assessed as increase of alpha-MSH-stimulated cAMP release pretreated for 10 mins before alpha-MSH challenge measured after 40 mins; assay type: functional, cell-based; outline: as §1
[4] = Agonist activity at human MC1bR expressed in CHO cells assessed as increase of alpha-MSH-stimulated cAMP release pretreated for 10 mins before alpha-MSH challenge measured after 40 mins relative to alpha-MSH; assay type: functional; outline: as §1
Mus musculus [5] = assay: Antiobesity activity in MC4R/3R knockout diet-induced obese mouse model assessed as reduction in food intake at 10 mg/kg, po; assay type: functional, organism-based; design: dose 10 mg/kg
Outline: (§2)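 Wild-type and MC4R/3R knockout mice received a single oral dose of 10 mg/kg, with a vehicle-dosed group for each genotype. Food intake and body weight change were measured against vehicle.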

Mus musculus [6] = assay: Antiobesity activity in wild type diet-induced obese mouse model assessed as reduction in food intake at 10 mg/kg, po; assay type: functional, organism-based; design: dose 10 mg/kg; outline: as §2
Mus musculus [7] = assay: Antiobesity activity in MC4R/3R knockout diet-induced obese mouse model assessed as reduction in body weight at 10 mg/kg, po; assay type: functional, organism-based; design: dose 10 mg/kg; outline: as §2
Mus musculus [8] = assay: Antiobesity activity in wild type diet-induced obese mouse model assessed as reduction in body weight at 10 mg/kg, po; assay type: functional, organism-based; design: dose 10 mg/kg; outline: as §2
Rattus norvegicus [9] = assay: Antiobesity activity in wild type 14 days diet-induced obese rat model assessed as reduction in body weight at 6 mg/kg, po BID; assay type: functional, organism-based; design: dose 6 mg/kg
Outline: (§3)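 Diet-induced obese rats were dosed orally twice daily for 14 days at 2, 6 or 20 mpk. Vehicle and orally dosed positive-control groups were included. Body weight was recorded daily and expressed as change in grams.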

Rattus norvegicus [10] = assay: Antiobesity activity in wild type 14 days diet-induced obese rat model assessed as reduction in body weight at 20 mg/kg, po BID; assay type: functional, organism-based; design: dose 20 mg/kg; outline: as §3
Melanocortin receptor 3 = Melanocortin receptor 3 (Mus musculus, UniProt P33033); assay: Agonist activity at mouse MC3 receptor; assay type: functional
Sequence of Melanocortin receptor 3 (P33033 whole entry): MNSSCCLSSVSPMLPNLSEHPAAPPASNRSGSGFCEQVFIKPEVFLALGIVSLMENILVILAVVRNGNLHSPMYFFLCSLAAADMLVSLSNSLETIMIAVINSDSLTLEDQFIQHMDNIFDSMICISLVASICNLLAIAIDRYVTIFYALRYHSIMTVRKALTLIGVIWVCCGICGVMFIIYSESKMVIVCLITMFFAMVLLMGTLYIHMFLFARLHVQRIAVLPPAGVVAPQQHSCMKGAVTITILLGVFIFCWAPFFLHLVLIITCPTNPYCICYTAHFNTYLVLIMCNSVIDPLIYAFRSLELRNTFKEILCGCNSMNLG

[11] = Oral bioavailability in Sprague-Dawley rat at 4 mg/kg; assay type: ADME, organism-based; settings: in vivo
[12] = Clearance in Sprague-Dawley rat at 1 mg/kg, iv and 4 mg/kg, po; assay type: ADME, organism-based; settings: in vivo
[13] = Volume of distribution at steady state in Sprague-Dawley rat at 1 mg/kg, iv and 4 mg/kg, po; assay type: ADME, organism-based; settings: in vivo, read-out: Vdss
[14] = Half life in Sprague-Dawley rat at 1 mg/kg, iv and 4 mg/kg, po; assay type: ADME, organism-based; settings: in vivo
Rattus norvegicus [15] = assay: Dose-normalized AUC in Sprague-Dawley rat at 1 mg/kg, iv and 4 mg/kg, po; assay type: ADME, organism-based; settings: in vivo
Melanocortin receptor 4 [16] = molecular target: T1, Melanocortin receptor 4; assay: Displacement of [125I]-NDP-R-MSH from human MC4R expressed in CHO cells after 1.5 hrs by scintillation counting; assay type: cell-based; outline: as §1
Rattus norvegicus [17] = assay: Antiobesity activity in wild type 14 days diet-induced obese rat model assessed as reduction in body weight at 10 mg/kg, po BID; assay type: functional, organism-based; design: dose 10 mg/kg

| Structure (SMILES) | EC50 (Melanocortin receptor 4 [1]) [nM] | Activity (Melanocortin receptor 4 [2]) [%] | EC50 [3] [nM] | Activity [4] [%] | Activity (Mus musculus [5]) | Activity (Mus musculus [6]) | Activity (Mus musculus [7]) | Activity (Mus musculus [8]) | Activity (Rattus norvegicus [9]) | Activity (Rattus norvegicus [10]) | EC50 (Melanocortin receptor 3) [nM] | bioavailability [11] [%] | clearance [12] [mL/min/kg] | Vd [13] [L/kg] | half-life [14] [h] | AUC/dose (Rattus norvegicus [15]) [µM·h/mg/kg] | IC50 (Melanocortin receptor 4 [16]) [nM] | Activity (Rattus norvegicus [17]) |
| --- | --- | --- | --- | --- | --- | --- | --- | --- | --- | --- | --- | --- | --- | --- | --- | --- | --- | --- |
| CC(=O)NC(C)(C)[C@@H]1CC2(CCN(C(=O)[C@@H]3CN(C(C)(C)C)C[C@H]3c3ccc(F)cc3F)CC2)c2cc(Cl)c(C)cc21 | 4.6 | 109 | 1020 | 25 | inactive | Active | inactive | Active | Active | Active | 1700 | – | – | – | – | – | – | – |
| Cc1cc2c(cc1Cl)C1(CCN(C(=O)[C@@H]3CN(C(C)(C)C)C[C@H]3c3ccc(F)cc3F)CC1)C[C@@H]2C(C)(C)C(=O)N(C)C | 0.87 | 108 | 255 | 92 | – | – | – | – | – | – | – | 24 | 17.2 | 6.95 | 5.14 | 0.39 | 0.71 | – |
| Cc1cc2c(cc1Cl)C1(CCN(C(=O)[C@@H]3CN(C(C)(C)C)C[C@H]3c3ccc(F)cc3F)CC1)C[C@@H]2C(C)(C)C(=O)N1CC(F)(F)C1 | 4.3 | 78 | 430 | 46 | – | – | – | – | – | – | – | 29 | 21.8 | 8.88 | 7.3 | 0.35 | 1.8 | – |
| CC[C@H](NC(C)=O)c1cc(Cl)ccc1C1CCN(C(=O)[C@@H]2CN(C(C)(C)C)C[C@H]2c2ccc(F)cc2F)CC1 | – | 97 | – | – | – | – | – | – | – | – | – | – | – | – | – | – | – | Active |
